Entries after “also recorded” stand apart in the source; their conditions may differ.
Tests used:
[1] = test system: primary monkey hepatocytes; assay: intracellular metabolism in primary monkey hepatocytes; assay type: in vitro ADME; conditions: 50 μM, 4 h
human cardiomyocytes [2] = assay: recording of human cardiomyocyte beating patterns; assay type: cell-based
HepG2 cells [3] = conditions: up to 50 μM; cited from earlier work
[4] = single dose escalation and seven day repeat dosing in dogs; conditions: dog, in vivo
Huh-7 cells = assay: intracellular metabolism in Huh-7 cells; assay type: in vitro ADME, human; conditions: Huh-7, 50 μM, 4 h
HepG2 cells [5] = assay: intracellular metabolism in HepG2 cells; assay type: in vitro ADME, human; conditions: HepG2, 50 μM, 4 h
[6] = test system: primary mouse hepatocytes; assay: intracellular metabolism in primary mouse hepatocytes; assay type: in vitro ADME; conditions: 50 μM, 4 h
primary dog hepatocytes = assay: intracellular metabolism in primary dog hepatocytes; assay type: in vitro ADME; conditions: 50 μM, 4 h
various cell lines = conditions: up to 100 μM; cited from earlier work
[7] = test system: HCV genotype 1 b RNA replication; assay: subgenomic HCV replicon system, inhibition of HCV RNA replication in Huh-7 cells; assay type: cell-based, hepatitis C virus; conditions: HCV genotype 1 b subgenomic replicon
Summary of the method: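 HCV genotype 1b subgenomic replicon in Huh-7 cells. HCV RNA and cellular ribosomal RNA were extracted and amplified, so replication and cytotoxicity were read in the same cells.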

[8] = single dose escalation and seven day repeat dosing in rats; conditions: rat, in vivo
primary rat hepatocytes = assay: intracellular metabolism in primary rat hepatocytes; assay type: in vitro ADME; conditions: 50 μM, 4 h
[9] = test system: primary human hepatocytes; assay: intracellular metabolism in primary human hepatocytes; assay type: in vitro ADME; conditions: 50 μM, 4 h
human cardiomyocytes [10] = assay: cellular accumulation and metabolism in human cardiomyocytes; assay type: in vitro ADME; conditions: 10 μM

## CC(C)OC(=O)CCc1ccccc1OP(=O)(N[C@@H](C)C(=O)OC(C)C)OC[C@H]1O[C@@H](n2cnc3c(N)nc(N)nc32)[C@](C)(O)[C@@H]1O (stereo partly drawn) [DAPN-PD, Isopropyl 3-(2-(((((2R,3R,4R,5R)-5-(2,6-diamino-9H-purin-9-yl)-3,4-dihydroxy-4-methyltetrahydrofuran-2-yl)methoxy)(((S)-1-isopropoxy-1-oxopropan-2-yl)amino)phosphoryl)oxy)phenyl)propanoate]
[1]
  Intracellular concentration: Prodrugs: 160 ± 4 pmol/10^6 cells
Human cardiomyocytes [2]; 2 μM, 2 h
  Beating rate of human cardiomyocytes: 33.5 ± 0.7 beats/minute
Human cardiomyocytes [2]; 2 μM, 4 h
  Beating rate of human cardiomyocytes: 34.0 ± 0 beats/minute
Human cardiomyocytes [2]; 2 μM, 8 h
  Beating rate of human cardiomyocytes: 37.0 ± 0 beats/minute
Human cardiomyocytes [2]; 2 μM, 12 h
  Beating rate of human cardiomyocytes: 36.0 ± 0 beats/minute
Human cardiomyocytes [2]; 2 μM, 24 h
  Beating rate of human cardiomyocytes: 34.0 ± 1.4 beats/minute
Human cardiomyocytes [2]; 2 μM, 48 h
  Beating rate of human cardiomyocytes: 27.5 ± 0.7 beats/minute
Human cardiomyocytes [2]; 2 μM, up to 48 h
  change in beating rate or rhythm of cardiomyocytes (observation): did not observe beating changes
Human cardiomyocytes [2]; 10 μM, 2 h
  Beating rate of human cardiomyocytes: 24.5 ± 0.7 beats/minute
Human cardiomyocytes [2]; 10 μM, 4 h
  Beating rate of human cardiomyocytes: 23.5 ± 0.7 beats/minute
Human cardiomyocytes [2]; 10 μM, 8 h
  Beating rate of human cardiomyocytes: 26.0 ± 1.4 beats/minute
Human cardiomyocytes [2]; 10 μM, 12 h
  Beating rate of human cardiomyocytes: 25.5 ± 0.7 beats/minute
Human cardiomyocytes [2]; 10 μM, 24 h
  Beating rate of human cardiomyocytes: 25.5 ± 0.7 beats/minute
Human cardiomyocytes [2]; 10 μM, 48 h
  Beating rate of human cardiomyocytes: 25.5 ± 0.7 beats/minute
Human cardiomyocytes [2]; 10 μM, up to 48 h
  change in beating rate or rhythm of cardiomyocytes (observation): changes to both beat rate and rhythm were noted; also recorded: caused the beat rate to decrease
Human cardiomyocytes [2]; 50 μM, 2 h
  Beating rate of human cardiomyocytes: 21.5 ± 0.7 beats/minute
Human cardiomyocytes [2]; 50 μM, 4 h
  Beating rate of human cardiomyocytes: 21.0 ± 0 beats/minute
Human cardiomyocytes [2]; 50 μM, 8 h
  Beating rate of human cardiomyocytes: 22.0 ± 0 beats/minute
Human cardiomyocytes [2]; 50 μM, 12 h
  Beating rate of human cardiomyocytes: 21.0 ± 0 beats/minute
Human cardiomyocytes [2]; 50 μM, 24 h
  Beating rate of human cardiomyocytes: 19.0 ± 0 beats/minute
Human cardiomyocytes [2]; 50 μM, 48 h
  Beating rate of human cardiomyocytes: 17.0 ± 0 beats/minute
Human cardiomyocytes [2]; 10 and 50 μM
  rhythm of cardiomyocytes (observation): altered and irregular
Human cardiomyocytes [2]; 10 and 50 μM, up to 48 h
  change in beating rate of cardiomyocytes (observation): the beating rate dropped within 2 h then remained at a reduced rate out to 48 h
HepG2 cells [3]
  mitochondrial toxicity or increase in lactic acid levels: no mitochondrial toxicity or increase in lactic acid levels
[4]
  NOAEL at 7 day: < 40 mg/kg/day
Huh-7 cells
  Intracellular concentration: Prodrugs: 170 ± 4 pmol/10^6 cells
HepG2 cells [5]
  Intracellular concentration: Prodrugs: 390 ± 33 pmol/10^6 cells
[6]
  Intracellular concentration: 2’-C-Me-G: BLOQ
  Intracellular concentration: Prodrugs: 13 ± 1 pmol/10^6 cells
Primary dog hepatocytes
  Intracellular concentration: Prodrugs: 6.3 ± 1.5 pmol/10^6 cells
Various cell lines
  in vitro cytotoxicity in various cell lines: no in vitro cytotoxicity
[7]
  Replicon Huh-7 EC50: sub-micromolar
[8]
  NOAEL at 7 day: < 40 mg/kg/day
Primary rat hepatocytes
  Intracellular concentration: Prodrugs: 0.90 ± 0.50 pmol/10^6 cells
[9]
  Intracellular concentration: Prodrugs: 70 ± 6 pmol/10^6 cells
Human cardiomyocytes [10]; 4 h
  Intracellular concentration in human cardiomyocytes: Prodrugs: 70 ± 3 pmol/10^6 cells
Human cardiomyocytes [10]; 8 h
  Intracellular concentration in human cardiomyocytes: Prodrugs: 51 ± 1 pmol/10^6 cells
Human cardiomyocytes [10]; human cardiomyocytes, 8 h
  intact prodrug level, times lower than BMS-986094: 16 times

Reference: article PMC7717620 (Nucleosides, nucleotides & nucleic acids, 2019)
